Data set [1] deals with Trypanosoma cruzi. Nature of the data set: Antitrypanosomal activity against Trypanosoma cruzi IRHOD/VO/2008/SN3 metacyclic forms infected in BALB/c mouse model of acute Chagas disease assessed as reduction parasitemia at 15 mg/kg/day, ip administered for 5 consecutive days starting on day 7 post infection until day 12 post infection and measured on day 40 post infection. The format is functional. More on the design: scale not given: the % may be the effect or the level left. The conditions noted are these: route intraperitoneal. The procedure, abridged: (§1)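 Groups of six female BALB/c mice (6–8 weeks, 25–30 g) inoculated ip with 5 × 10^5 metacyclic trypomastigotes. Dosed ip at 5 or 15 mg/kg/day on days 7–12 pi; untreated infected controls. Mandibular-vein blood (5 μL in 495 μL PBS) counted every 3 days for 40 days in a Neubauer chamber, as parasites/mL.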

For data set [2], the system named is Trypanosoma cruzi. Nature of the data set: Inhibition of Trypanosoma cruzi IRHOD/VO/2008/SN3 epimastigotes Iron superoxide dismutase at 50 uM by spectrophotometry. The procedure, abridged:
(§2)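 Enzyme from sonicated parasites in STE buffer, pH 7.8, or human erythrocyte CuZn-SOD. Activity measured as NBT reduction by superoxide (Beyer–Fridovich): methionine, NBT, Triton X-100 and riboflavin, with A560 read before and after 10 min of light. Compounds tested at 1–100 μM. Mean of five; IC50 by linear regression from Kc.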

For data set [3], the system named is Trypanosoma cruzi. Nature of the data set: Antitrypanosomal activity against Trypanosoma cruzi IRHOD/VO/2008/SN3 metacyclic forms infected in BALB/c mouse model of chronic Chagas disease subjected to 3 cycles of immunosuppression with 50 mg/kg cyclophosphamide monohydrate for 3 consecutive weeks assessed as parasitemia reactivation level at 5 mg/kg/day, ip administered for 5 consecutive days starting on day 7 post infection until day 12 post infection and measured on day 150 post infection. The format is functional. A digest of the protocol: (§3)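 Female BALB/c mice (6–8 wk, 25–30 g), six per group, were infected ip with 5 × 10^5 metacyclic trypomastigotes from infected mouse blood and dosed ip daily on days 7–12 pi. From day 120 pi a subgroup got three 4-day cycles of cyclophosphamide 50 mg/kg, 3 days apart. Parasites were counted by Neubauer chamber the day after cycle three in 5 μL mandibular-vein blood (1:100 PBS). Reactivation was scored against the matching non-immunosuppressed group; three experiments.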

In data set [4] the test system is Trypanosoma cruzi. Nature of the data set: Antitrypanosomal activity against Trypanosoma cruzi IRHOD/VO/2008/SN3 […] amastigotes infected in african green monkey Vero cells incubated for 72 hrs. The format is functional, organism-based. The conditions noted are these: IRHOD/VO/2008/SN3, Vero.
Data set [5] deals with Trypanosoma cruzi. Nature of the data set: Antitrypanosomal activity against Trypanosoma cruzi IRHOD/VO/2008/SN3 metacyclic forms infected in BALB/c mouse model of acute Chagas disease assessed as reduction parasitemia at 5 mg/kg/day, ip administered for 5 consecutive days starting on day 7 post infection until day 12 post infection and measured on day 15 to 20 post infection. The format is functional. A digest of the protocol:
as §1

In data set [6] the test system is Trypanosoma cruzi. Nature of the data set: Toxicity in Trypanosoma cruzi IRHOD/VO/2008/SN3 metacyclic forms infected BALB/c mouse model of acute Chagas disease assessed as mortality incidence at 5 mg/kg/day, ip administered for 5 consecutive days starting on day 7 post infection until day 12 post infection and measured 40 days post infection. The conditions noted are these: in vivo, 960 h. More on the design: route intraperitoneal. The format is organism-based. A digest of the protocol:
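Female BALB/c mice (6–8 wk, 25–30 g), six per group, were infected ip with 5 × 10^5 metacyclic trypomastigotes from infected mouse blood. Once infection was confirmed, compound was given ip daily on days 7–12 pi. An infected untreated group served as control. Deaths were recorded during treatment, and parasitemia was counted in mandibular-vein blood every 3 days up to day 40 pi.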

Data set [7] relates to Trypanosoma cruzi. Nature of the data set: Effect on glucose metabolism in Trypanosoma cruzi IRHOD/VO/2008/SN3 epimastigotes assessed as excreted L-lactate level at IC25 level incubated for 96 hrs at 28 degC by [1H]NMR spectroscopy.
Data set [8] concerns Trypanosoma cruzi. Nature of the data set: Effect on glucose metabolism in Trypanosoma cruzi IRHOD/VO/2008/SN3 epimastigotes assessed as excreted succinate level at IC25 level incubated for 96 hrs at 28 degC by [1H]NMR spectroscopy.
Data set [9] deals with Superoxide dismutase [Cu-Zn] (Homo sapiens, UniProt P00441). Nature of the data set: Inhibition of SOD1 in human erythrocytes by spectrophotometry. The format is cell-based. The procedure, abridged: as §2
Chain of Superoxide dismutase [Cu-Zn] (P00441 whole entry): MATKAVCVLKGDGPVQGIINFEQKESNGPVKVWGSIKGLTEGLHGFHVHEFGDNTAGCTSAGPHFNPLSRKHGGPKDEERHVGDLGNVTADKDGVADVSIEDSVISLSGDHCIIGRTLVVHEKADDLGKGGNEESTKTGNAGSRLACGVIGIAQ
The test system of data set [10] is Trypanosoma cruzi. Nature of the data set: Antitrypanosomal activity against Trypanosoma cruzi IRHOD/VO/2008/SN3 metacyclic forms infected in BALB/c mouse model of chronic Chagas disease subjected to 3 cycles of immunosuppression with 50 mg/kg cyclophosphamide monohydrate for 3 consecutive weeks assessed as change in IgG absorbance level at 15 mg/kg/day, ip administered for 5 consecutive days starting on day 7 post infection until day 12 post infection and measured on day 150 post infection by ELISA. Format: functional. The procedure, abridged:
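Infected, treated mice (ip 5 or 15 mg/kg/day, days 7–12 pi) kept to day 120. Half then given three 4-day cycles of cyclophosphamide at 50 mg/kg with 3-day gaps; the rest left untreated. Serum IgG measured by ELISA on parasite-excreted Fe-SOD antigen: 1:100 serum, anti-IgG peroxidase 1:1000, OPD, A492, in triplicate. Reported as immunosuppressed minus non-immunosuppressed OD.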
In general terms: In an ELISA, binding on a coated surface is turned into a signal by an enzyme label.

For data set [11], the system named is Trypanosoma cruzi. Nature of the data set: Effect on glucose metabolism in Trypanosoma cruzi IRHOD/VO/2008/SN3 epimastigotes assessed as excreted L-alanine level at IC25 level incubated for 96 hrs at 28 degC by [1H]NMR spectroscopy.
Data set [12] deals with Trypanosoma cruzi. Nature of the data set: Antitrypanosomal activity against Trypanosoma cruzi IRHOD/VO/2008/SN3 metacyclic forms infected in BALB/c mouse model of chronic Chagas disease subjected to 3 cycles of immunosuppression with 50 mg/kg cyclophosphamide monohydrate for 3 consecutive weeks assessed as parasitemia reactivation level at 15 mg/kg/day, ip administered for 5 consecutive days starting on day 7 post infection until day 12 post infection and measured on day 150 post infection. The format is functional. The procedure, abridged:
as §3

The source made the active and inactive calls. The calls are words filed in the database; no cut-off is given here.

The text below walks through data of ChEMBL document CHEMBL2176896, “Phthalazine derivatives containing imidazole rings behave as Fe-SOD inhibitors and show remarkable anti-T. cruzi activity in immunodeficient-mouse mode of infection” (J Med Chem, 2012).

`Clc1nnc(NCCCn2ccnc2)c2ccccc12`: the Activity in the data set on Trypanosoma cruzi [1] is recorded as 61%; in the data set on Trypanosoma cruzi [3], 21%; in the data set with Trypanosoma cruzi [6] it was “Non-toxic”; with Trypanosoma cruzi [7], -38%; in the data set with Trypanosoma cruzi [11] it was -27%; in the data set with Trypanosoma cruzi [12], 8%. In the data set with Trypanosoma cruzi [2], this compound yielded an inhibition of 100%. Also, the IC50 in the data set with Trypanosoma cruzi [4] stood at 10.6 µM; in [9] it was 83.1 µM. For the same compound, in the data set with Trypanosoma cruzi [5], the outcome was Active. The result with Trypanosoma cruzi [8] was inactive. In the data set with Trypanosoma cruzi [10], the deltaA is on record as 0.0096.

In the case of `Clc1nnc(NCCc2c[nH]cn2)c2ccccc12`, the Activity with Trypanosoma cruzi [1] is given as 74%; in the data set on Trypanosoma cruzi [3] it was 9%; in the data set on Trypanosoma cruzi [6] it was “Non-toxic”; in the data set with Trypanosoma cruzi [7] it was -33%; in the data set with Trypanosoma cruzi [11], -13%; with Trypanosoma cruzi [12], 4%. Moreover, the inhibition in the data set on Trypanosoma cruzi [2] was 100%. Further, the IC50 with Trypanosoma cruzi [4] was 10.1 µM; in [9] it was 71.5 µM. Also, the outcome with Trypanosoma cruzi [5] was Active. Moreover, in the data set with Trypanosoma cruzi [8], the outcome was inactive. For the same compound, the deltaA with Trypanosoma cruzi [10] stood at 0.0067.

As a reminder, the inhibition is the relative decrease from the control value, in per cent. Broadly, the IC50 is the midpoint of a concentration-inhibition curve.
